The values that follow come from ChEMBL document CHEMBL1921794, “Synthesis and in vitro evaluation of analogues of avocado-produced toxin (+)-(R)-persin in human breast cancer cells” (Bioorg Med Chem, 2011).

Assay [1] relates to MCF7. As to the kind of experiment: Cytotoxicity against human MCF7 cells expressing ER assessed as growth inhibition after 24 hrs by MTS assay. The class given is functional, cell-based. To be noted: MCF7, 24 h. The procedure, abridged: (§1)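 ATCC breast cancer cells kept in RPMI-1640 with 5% FCS, insulin and glutamine under standard conditions. Cells in 96-well plates were treated in triplicate for 24 h with drug or vehicle. MTS viability was read as absorbance at 490 nm, expressed as a percentage of solvent controls, and IC50 was derived.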
A general note: Tetrazolium assays rely on reduction of a dye to a coloured formazan, in cell work by metabolically active cells.

Assay [2] has as its system MCF7. Kind of assay: Cytotoxicity against human MCF7 cells expressing ER, wild type p53, BimEL, BimL and BimS assessed as growth inhibition after 24 hrs by MTS assay. To be noted: MCF7, 24 h. In kind it is functional, cell-based. A digest of the protocol: as §1
Another assay has as its system T47D. Kind of assay: Cytotoxicity against BimL, BimS deficient human T47D cells expressing ER, p53 mutant, BimEL assessed as growth inhibition after 24 hrs by MTS assay. The class given is functional, cell-based. A digest of the protocol:
as §1

For a further assay, the system named is MDA-MB-468. As to the kind of experiment: Cytotoxicity against ER deficient human MDA-MB-468 cells expressing p53 mutant, BimEL, BimL and BimS assessed as growth inhibition after 24 hrs by MTS assay. In kind it is functional, cell-based. As to conditions: MDA-MB-468, 24 h. A digest of the protocol:
as §1

The subject of a further assay is MDA-MB-157. Kind of assay: Cytotoxicity against ER, BimL and BimS deficient human MDA-MB-157 cells expressing p53 mutant, BimEL assessed as growth inhibition after 24 hrs by MTS assay. In kind it is functional, cell-based. To be noted: MDA-MB-157, 24 h. A digest of the protocol: as §1
A further assay deals with SK-BR-3. Kind of assay: Cytotoxicity against ER deficient human SKBR3 cells expressing p53 mutant, BimEL, BimL and BimS assessed as growth inhibition after 24 hrs by MTS assay. In kind it is functional, cell-based. As to conditions: SK-BR-3, 24 h. A digest of the protocol: as §1
For another assay, the system named is Hs-578T. Kind of assay: Cytotoxicity against ER, BimEL, BimL and BimS deficient human Hs578T cells expressing p53 mutant assessed as growth inhibition after 24 hrs by MTS assay. In kind it is functional, cell-based. A digest of the protocol: as §1
The next assay relates to MDA-MB-231. As to the kind of experiment: Cytotoxicity against ER, BimEL, BimL and BimS deficient human MDA-MB-231 cells expressing p53 mutant assessed as growth inhibition after 24 hrs by MTS assay. In kind it is functional, cell-based. To be noted: MDA-MB-231, 24 h. A digest of the protocol:
as §1

A further assay relates to MCF-10A. Kind of assay: Cytotoxicity against ER, BimL and BimS deficient human MCF10A cells expressing wild type p53, BimEL assessed as growth inhibition after 24 hrs by MTS assay. The class given is cell-based. The procedure, abridged:
(§2)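 Cell lines were obtained from ATCC, plated in 96-well plates, and exposed in triplicate to drug or vehicle for 24 h. Viability was measured by MTS absorbance at 490 nm, taken as a percentage of solvent-treated controls, and IC50 was derived.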

The subject of another assay is OVCAR-3. As to the kind of experiment: Cytotoxicity against BimEL, BimL and BimS deficient human OVCAR3 cells expressing p53 mutant assessed as growth inhibition after 24 hrs by MTS assay. In kind it is functional, cell-based. To be noted: OVCAR-3, 24 h. The procedure, abridged: as §2
The subject of the next assay is IGROV-1. As to the kind of experiment: Cytotoxicity against human IGROV1 cells expressing p53 mutant, BimEL, BimL and BimS assessed as growth inhibition after 24 hrs by MTS assay. The class given is functional, cell-based. As to conditions: IGROV-1, 24 h. The procedure, abridged: as §2
The test system of another assay is PC-3. Kind of assay: Cytotoxicity against AR and BimS deficient human PC3 cells expressing p53 mutant, BimEL, BimL assessed as growth inhibition after 24 hrs by MTS assay. As to conditions: PC-3, 24 h. The class given is functional, cell-based. A digest of the protocol:
as §2

For another assay, the system named is LNCaP. As to the kind of experiment: Cytotoxicity against human LNCAP cells expressing AR, wild type p53, BimEL, BimL and BimS assessed as growth inhibition after 24 hrs by MTS assay. In kind it is functional, cell-based. A digest of the protocol:
as §2

As a reminder, the IC50 is the concentration needed to halve the response being measured.

For `CCCCC/C=C\C/C=C\CCCCCCCC(=O)C[C@@H](O)COC(=O)c1ccncc1`, in the assay with MCF7 [1], the IC50 was determined as 20.1 µM.

As for `CCCCCCC(=O)C[C@@H](O)COC(C)=O`, the IC50 with MCF7 [1] was more than 65 µM.

For the compound `CCCCC/C=C\C/C=C\CCCCCCCC(=O)C[C@H](COC(=O)c1ccc(Br)cc1)OC(=O)c1ccc(Br)cc1`, the IC50 in the assay on MCF7 [1] was more than 21 µM.

Take `CCCCC/C=C\C/C=C\CCCCCCCC(=O)C[C@@H](O)COC(C)=O`: the IC50 turned out to be 15.1 µM in the assay with MCF7 [1]; 15.1 µM in the assay with MCF7 [2]; 30.3 µM in the assay with T47D; 25 µM with MDA-MB-468; 12.8 µM in the assay on MDA-MB-157; 19.7 µM in the assay with SK-BR-3. Moreover, the IC50 was 32.1 µM in the assay with Hs-578T; more than 39 µM with MDA-MB-231; more than 39 µM with MCF-10A; 27.9 µM with OVCAR-3; 15.6 µM in the assay on IGROV-1; 30 µM in the assay on PC-3. Moreover, in the assay on LNCaP, the half-inhibitory concentration (IC50) was determined as 22 µM.

For the compound `CCCCCCCCCCCCCCCCCC(=O)C[C@@H](O)COC(C)=O`, the IC50 with MCF7 [1] was 17.1 µM; with MCF7 [2], 18.2 µM; with T47D, 20.7 µM; with MDA-MB-468 it was more than 39 µM; in the assay with MDA-MB-157, more than 39 µM; in the assay on SK-BR-3 it was more than 39 µM. Also, the IC50 with Hs-578T, in the assay on MDA-MB-231, in the assay with MCF-10A, in the assay on OVCAR-3, in the assay with IGROV-1 and with PC-3 was more than 39 µM in each case. Besides, the IC50 in the assay on LNCaP was more than 39 µM.

As for `CCCCC/C=C\C/C=C\CCCCCCCC(=O)C[C@H](COC(=O)c1ccccc1)OC(=O)c1ccccc1`, the IC50 in the assay with MCF7 [1] was more than 27 µM.

As to `CCCCC/C=C\C/C=C\CCCCCCCC(=O)C[C@H](COC(=O)c1ccc([N+](=O)[O-])cc1)OC(=O)c1ccc([N+](=O)[O-])cc1`, in the assay on MCF7 [1], the half-maximal inhibitory concentration (IC50) is more than 24 µM.

On to `CCCCC/C=C\C/C=C\CCCCCCCC(=O)/C=C/COC(=O)c1ccc([N+](=O)[O-])cc1`, for which the IC50 in the assay on MCF7 [1] was more than 32 µM.

On to `CCCCC/C=C\C/C=C\CCCCCCCC(=O)C[C@@H](O)COC(=O)c1ccccc1`, for which, in the assay with MCF7 [1], the IC50 turned out to be 27 µM.

As for `CCCCCCCCCCCCCCCCCC(=O)C(C)(C)[C@@H](O)COC(C)=O`, the 50% inhibitory concentration (IC50) in the assay on MCF7 [1] was 29 µM.

As for `CCCCC/C=C\C/C=C\CCCCCCCC(=O)C[C@@H](O)COC(=O)c1ccc(Br)cc1`, the IC50 in the assay on MCF7 [1] came to 23.8 µM.
